From ChEMBL document CHEMBL4689842, “EUbOPEN Chemogenomics Library wave 1” (2021)

Test system: HEK-293T
Test: Multiplex assay against HEK293T;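 as to Population Tubulin-Different-Phenotype (%): share of the cells with healthy nuclei that show this phenotype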
Assay type: toxicity, cell-based
Settings: human
Method in brief: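 Imaging took place on a CQ1 microscope at 37°C and 5% CO2 once compound had been added to live cells stained at seeding with Hoechst33342, BioTracker Green Microtubule Cytoskeleton Dye, MitoTracker Red and Annexin V Alexa Fluor 680. CellPathfinder machine-learning gating classed cells as Hoechst high-intensity objects or normal cells, classed normal cells as having healthy, pyknosed or fragmented nuclei, and classed pyknosed cells as mitotic or apoptotic. Tubulin, mitochondrial-mass and membrane-permeability phenotypes are per cents of the healthy-nucleus cells.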

[1] = 12 h, 1 µM, compound concentration 1 uM, replicate 1
[2] = 12 h, 1 µM, compound concentration 1 uM, replicate 2
[3] = 12 h, 10 µM, compound concentration 10 uM, replicate 1
[4] = 12 h, 10 µM, compound concentration 10 uM, replicate 2
[5] = 24 h, 1 µM, compound concentration 1 uM, replicate 1
[6] = 24 h, 1 µM, compound concentration 1 uM, replicate 2
[7] = 24 h, 10 µM, compound concentration 10 uM, replicate 1
[8] = 24 h, 10 µM, compound concentration 10 uM, replicate 2
[9] = 48 h, 1 µM, compound concentration 1 uM, replicate 1
[10] = 48 h, 1 µM, compound concentration 1 uM, replicate 2
[11] = 48 h, 10 µM, compound concentration 10 uM, replicate 1
[12] = 48 h, 10 µM, compound concentration 10 uM, replicate 2

## CC(/C=C1\SC(=S)N(CCCC(=O)Nc2ccc(C(=O)O)c(O)c2)C1=O)=C\c1ccccc1
[1]
  Population Apoptotic (%): 38%
  Population Fragmented Nuclei (%): 11%
  Population Healthy Nuclei (%): 34%
  Population Hoechst High Intensity Objects (%): 9%
  Population Membrane Permeable-Phenotype (%): 3%
  Population Mitochondria Different-Phenotype (%): 68%
  Population Mitotic Cells (%): 61%
  Population Normal (%): 90%
  Population Pyknosed Nuclei (%): 53%
  Population Tubulin-Different-Phenotype (%): 34%
  Total Cell Count: 251
[2]
  Population Apoptotic (%): 5%
  Population Fragmented Nuclei (%): 2%
  Population Healthy Nuclei (%): 44%
  Population Hoechst High Intensity Objects (%): 2%
  Population Membrane Permeable-Phenotype (%): 9%
  Population Mitochondria Different-Phenotype (%): 20%
  Population Mitotic Cells (%): 94%
  Population Normal (%): 97%
  Population Pyknosed Nuclei (%): 52%
  Population Tubulin-Different-Phenotype (%): 21%
  Total Cell Count: 242
[3]
  Population Apoptotic (%): 40%
  Population Fragmented Nuclei (%): 10%
  Population Healthy Nuclei (%): 35%
  Population Hoechst High Intensity Objects (%): 13%
  Population Membrane Permeable-Phenotype (%): 6%
  Population Mitochondria Different-Phenotype (%): 65%
  Population Mitotic Cells (%): 59%
  Population Normal (%): 86%
  Population Pyknosed Nuclei (%): 54%
  Population Tubulin-Different-Phenotype (%): 34%
  Total Cell Count: 255
[4]
  Population Apoptotic (%): 8%
  Population Fragmented Nuclei (%): 5%
  Population Healthy Nuclei (%): 50%
  Population Hoechst High Intensity Objects (%): 1%
  Population Membrane Permeable-Phenotype (%): 5%
  Population Mitochondria Different-Phenotype (%): 5%
  Population Mitotic Cells (%): 91%
  Population Normal (%): 98%
  Population Pyknosed Nuclei (%): 43%
  Population Tubulin-Different-Phenotype (%): 8%
  Total Cell Count: 269
[5]
  Population Apoptotic (%): 41%
  Population Fragmented Nuclei (%): 13%
  Population Healthy Nuclei (%): 41%
  Population Hoechst High Intensity Objects (%): 13%
  Population Membrane Permeable-Phenotype (%): 1%
  Population Mitochondria Different-Phenotype (%): 53%
  Population Mitotic Cells (%): 58%
  Population Normal (%): 86%
  Population Pyknosed Nuclei (%): 45%
  Population Tubulin-Different-Phenotype (%): 26%
  Total Cell Count: 263
[6]
  Population Apoptotic (%): 16%
  Population Fragmented Nuclei (%): 5%
  Population Healthy Nuclei (%): 62%
  Population Hoechst High Intensity Objects (%): 1%
  Population Membrane Permeable-Phenotype (%): 13%
  Population Mitochondria Different-Phenotype (%): 10%
  Population Mitotic Cells (%): 84%
  Population Normal (%): 98%
  Population Pyknosed Nuclei (%): 32%
  Population Tubulin-Different-Phenotype (%): 30%
  Total Cell Count: 315
[7]
  Population Apoptotic (%): 41%
  Population Fragmented Nuclei (%): 11%
  Population Healthy Nuclei (%): 38%
  Population Hoechst High Intensity Objects (%): 16%
  Population Membrane Permeable-Phenotype (%): 2%
  Population Mitochondria Different-Phenotype (%): 60%
  Population Mitotic Cells (%): 58%
  Population Normal (%): 83%
  Population Pyknosed Nuclei (%): 49%
  Population Tubulin-Different-Phenotype (%): 50%
  Total Cell Count: 261
[8]
  Population Apoptotic (%): 7%
  Population Fragmented Nuclei (%): 2%
  Population Healthy Nuclei (%): 72%
  Population Hoechst High Intensity Objects (%): 1%
  Population Membrane Permeable-Phenotype (%): 13%
  Population Mitochondria Different-Phenotype (%): 5%
  Population Mitotic Cells (%): 92%
  Population Normal (%): 98%
  Population Pyknosed Nuclei (%): 24%
  Population Tubulin-Different-Phenotype (%): 23%
  Total Cell Count: 356
[9]
  Population Apoptotic (%): 31%
  Population Fragmented Nuclei (%): 19%
  Population Healthy Nuclei (%): 40%
  Population Hoechst High Intensity Objects (%): 10%
  Population Membrane Permeable-Phenotype (%): 4%
  Population Mitochondria Different-Phenotype (%): 24%
  Population Mitotic Cells (%): 68%
  Population Normal (%): 89%
  Population Pyknosed Nuclei (%): 40%
  Population Tubulin-Different-Phenotype (%): 26%
  Total Cell Count: 330
[10]
  Population Apoptotic (%): 3%
  Population Fragmented Nuclei (%): 4%
  Population Healthy Nuclei (%): 83%
  Population Hoechst High Intensity Objects (%): 3%
  Population Membrane Permeable-Phenotype (%): 9%
  Population Mitochondria Different-Phenotype (%): 3%
  Population Mitotic Cells (%): 96%
  Population Normal (%): 96%
  Population Pyknosed Nuclei (%): 11%
  Total Cell Count: 570
[11]
  Population Apoptotic (%): 49%
  Population Fragmented Nuclei (%): 17%
  Population Healthy Nuclei (%): 44%
  Population Hoechst High Intensity Objects (%): 12%
  Population Membrane Permeable-Phenotype (%): 2%
  Population Mitochondria Different-Phenotype (%): 26%
  Population Mitotic Cells (%): 50%
  Population Normal (%): 87%
  Population Pyknosed Nuclei (%): 37%
  Population Tubulin-Different-Phenotype (%): 29%
  Total Cell Count: 339
[12]
  Population Apoptotic (%): 12%
  Population Fragmented Nuclei (%): 7%
  Population Healthy Nuclei (%): 86%
  Population Hoechst High Intensity Objects (%): 3%
  Population Membrane Permeable-Phenotype (%): 9%
  Population Mitochondria Different-Phenotype (%): 3%
  Population Mitotic Cells (%): 87%
  Population Normal (%): 96%
  Population Pyknosed Nuclei (%): 6%
  Population Tubulin-Different-Phenotype (%): 16%
  Total Cell Count: 675
